Test results: ChEMBL document CHEMBL2331195, “Lahorenoic acids A-C, ortho-dialkyl-substituted aromatic acids from the biocontrol strain Pseudomonas aurantiaca PB-St2” (J Nat Prod, 2013)
≈ marks a conversion by molar mass, not a printed value. Calls of active or inactive are those of the source. The calls are words filed in the database; no cut-off is given here.

What was measured:
LNCaP = experiment: Solid tumor cytotoxicity against human LNCAP cells assessed as inhibition of cell colony formation by disc diffusion soft-agar colony formation assay; format: functional, cell-based
Method in brief: (§1)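 Cells plated in soft agar; compound dissolved in 250 μL DMSO, 15 μL applied to a cellulose disc on the plate; after incubation, colony-inhibition zone measured from disc edge to colony growth in zone units (200 zu = 6 mm); solid-tumour selectivity judged as ≥250 zu difference versus leukemia or normal CFU-GM cells.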

MCF7 = experiment: Solid tumor cytotoxicity against human MCF7 cells assessed as inhibition of cell colony formation by disc diffusion soft-agar colony formation assay; format: functional, cell-based; method in brief: as §1
H125 = experiment: Solid tumor cytotoxicity against human H125 cells assessed as inhibition of cell colony formation by disc diffusion soft-agar colony formation assay; format: functional, cell-based; method in brief: as §1
[1] = Antifungal activity against Colletotrichum falcatum assessed as inhibition of mycelial growth at 100 ug/disc incubated for 10 to 15 days at 25 degC; format: functional
Method in brief: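 Four C. falcatum strains from local sugar cane varieties (BF166, C01148, CP77400, SPF234) on potato dextrose agar; mycelial plug at plate centre, compound-loaded air-dried filter discs (25–200 μg, in methanol, chloroform or DMSO) placed 2 cm away; 10–15 days at 25 °C; zone of mycelial inhibition around disc; solvent discs as negative controls; three repeats in duplicate.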

HCT-116 = experiment: Cytotoxicity against human HCT116 cells assessed as growth inhibition after 5 days by hemocytometry; format: cell-based
Method in brief: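 HCT-116 cells were seeded at 5 × 10^4 cells/T25 flask in serum medium with 1% penicillin–streptomycin and 1% glutamine, at 37 °C and 5% CO2. Compound at various concentrations was added on day 3, followed by 120 h incubation. Cells were trypsinized, washed and resuspended in HBSS, then hemocytometer-counted. Counts were normalized to untreated control, and IC50 was derived by nonlinear regression.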

[2] = system: Mycobacterium tuberculosis; experiment: Antituberculosis activity against Mycobacterium tuberculosis H37Rv […] incubated for 7 days by Alamar blue assay; format: functional
Method in brief: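 Virulent H37Rv (ATCC 27294) in 96-well plate; compounds from 10 mg/mL DMSO stock, 2-fold dilutions from top 100 μg/mL (1% v/v DMSO final); 7 days at 37 °C; growth by Alamar Blue fluorescence; MIC = lowest concentration giving ≥90% fluorescence inhibition versus untreated bacteria; rifampicin and isoniazid positive controls, 1% DMSO negative control.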

Bacillus cereus = experiment: Antibacterial activity against Bacillus cereus assessed as inhibition of visible bacterial growth after 24 hrs; format: functional
Method in brief: (§2)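 Broth microdilution MIC using 2-fold serial dilutions. A. crystallopoietes DSM 20117 was grown in tryptic soy broth, and B. cereus in half-concentrated Mueller–Hinton broth. Final inoculum was 10^5 CFU per well. After 24 h at 37 °C, the MIC was read as the lowest concentration with no visible growth. Values are means of three independent determinations.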

[3] = system: Arthrobacter crystallopoietes; experiment: Antibacterial activity against Arthrobacter crystallopoietes DSM 20117 assessed as inhibition of visible bacterial growth after 24 hrs; format: functional; details: Crystallibacter crystallopoietes; method in brief: as §2

Row | Compound | inhibition zone (IZ) (LNCaP) | inhibition zone (IZ) (MCF7) | inhibition zone (IZ) (H125) | inhibition zone (IZ) [1] | IC50 (HCT-116; Homo sapiens, HCT-116, 120 h, read-out: IC50) [µM] | MIC90 ([2]; H37Rv ATCC 27292, 168 h) [µg/mL] | IC50 (HCT-116; hct-116) | MIC (Bacillus cereus) | MIC [3] | MIC90 [2] | MIC ([3]; DSM 20117, 24 h) [µg/mL]
1 | O=C(O)c1cccc2nc3ccccc3nc12 [PHENAZINE-1-CARBOXYLIC ACID] | Active | Active | Active | 2 mm | 15.6 | 32.9 (≈ 147 µM) | – | – | – | – | –
2 | COC(=O)CCCCCc1ccccc1/C=C/C(C)=O [LAHORENOIC ACID B] | – | – | – | – | – | 49.5 (≈ 180 µM) | Non-toxic | – | – | – | –
3 | Oc1ccc2nc3ccccc3nc2c1 | inactive | inactive | inactive | inactive | – | – | Non-toxic | inactive | inactive | inactive | –
4 | Oc1ccc2nc3ccc(O)cc3nc2c1 | – | – | – | inactive | – | – | Non-toxic | 25 µg/mL (≈ 118 µM) | – | – | 25 (≈ 118 µM)
